Activity calls are given as the source filed them. No cut-off for these calls is given here.
Tests used:
[1] = system: T47D; experiment: Antiproliferative activity against human T47D cells assessed as growth inhibition at 10 uM after 48 hrs by SRB assay; type: functional; conditions: read-out: GI
[2] = system: HL-60; experiment: Antiproliferative activity against human HL60 cells assessed as growth inhibition at 10 uM after 48 hrs by SRB assay; type: functional; conditions: HL-60, 48 h, read-out: GI
[3] = system: PC-3; experiment: Antiproliferative activity against human PC3 cells assessed as growth inhibition at 10 uM after 48 hrs by SRB assay; type: functional; conditions: PC-3, 48 h, read-out: GI
[4] = Antiproliferative activity against human MIAPaCa2 cells assessed as growth inhibition at 10 uM after 48 hrs by SRB assay; type: functional; conditions: MIA PaCa-2, 48 h, read-out: GI
[5] = system: T98G; experiment: Antiproliferative activity against human T98G cells assessed as growth inhibition at 10 uM after 48 hrs by SRB assay; type: functional; conditions: read-out: GI
[6] = system: A-431; experiment: Antiproliferative activity against human A431 cells assessed as growth inhibition at 10 uM after 48 hrs by SRB assay; type: functional; conditions: A-431, 48 h, read-out: GI
[7] = system: A549; experiment: Antiproliferative activity against human A549 cells assessed as growth inhibition at 10 uM after 48 hrs by SRB assay; type: functional; conditions: A549, 48 h, read-out: GI
[8] = Antiproliferative activity against human NCI-H322 cells assessed as growth inhibition at 10 uM after 48 hrs by SRB assay; type: functional; conditions: NCI-H322, 48 h, read-out: GI
[9] = system: HL-60; experiment: Cell cycle arrest in human HL60 cells assessed as accumulation at S phase at 30 uM after 24 hrs using propidium iodide staining by flow cytometry (reference value: 50%); type: functional
[10] = system: HL-60; experiment: Cell cycle arrest in human HL60 cells assessed as accumulation at G2 phase at 30 uM after 24 hrs using propidium iodide staining by flow cytometry (reference value: 10%); type: functional
[11] = system: HL-60; experiment: Cell cycle arrest in human HL60 cells assessed as accumulation at G1 phase at 30 uM after 24 hrs using propidium iodide staining by flow cytometry (reference value: 40%); type: functional
[12] = system: HL-60; experiment: Induction of apoptosis in human HL60 cells at 30 uM after 24 hrs using propidium iodide staining by flow cytometry (reference value: 5%); type: functional
[13] = system: HL-60; experiment: Cell cycle arrest in human HL60 cells assessed as accumulation at S phase at 20 uM after 24 hrs using propidium iodide staining by flow cytometry (reference value: 50%); type: functional
[14] = system: HL-60; experiment: Cell cycle arrest in human HL60 cells assessed as accumulation at S phase at 5 uM after 24 hrs using propidium iodide staining by flow cytometry (reference value: 50%); type: functional
[15] = system: HL-60; experiment: Cell cycle arrest in human HL60 cells assessed as accumulation at G2 phase at 5 uM after 24 hrs using propidium iodide staining by flow cytometry (reference value: 10%); type: functional
[16] = system: HL-60; experiment: Cell cycle arrest in human HL60 cells assessed as accumulation at G1 phase at 5 uM after 24 hrs using propidium iodide staining by flow cytometry (reference value: 40%); type: functional
[17] = system: HL-60; experiment: Induction of apoptosis in human HL60 cells at 5 uM after 24 hrs using propidium iodide staining by flow cytometry (reference value: 5%); type: functional
[18] = system: HL-60; experiment: Antiproliferative activity against human HL60 cells after 48 hrs by SRB assay; type: functional, cell-based; conditions: HL-60, 48 h
[19] = system: T47D; experiment: Antiproliferative activity against human T47D cells after 48 hrs by SRB assay; type: functional, cell-based
[20] = Antiproliferative activity against human MIAPaCa2 cells after 48 hrs by SRB assay; type: functional, cell-based; conditions: MIA PaCa-2, 48 h
[21] = system: PC-3; experiment: Antiproliferative activity against human PC3 cells after 48 hrs by SRB assay; type: functional, cell-based; conditions: PC-3, 48 h
[22] = system: A549; experiment: Antiproliferative activity against human A549 cells after 48 hrs by SRB assay; type: functional, cell-based; conditions: A549, 48 h
[23] = system: HL-60; experiment: Cell cycle arrest in human HL60 cells assessed as accumulation at G2 phase at 20 uM after 24 hrs using propidium iodide staining by flow cytometry (reference value: 10%); type: functional
[24] = system: HL-60; experiment: Induction of apoptosis in human HL60 cells at 20 uM after 24 hrs using propidium iodide staining by flow cytometry (reference value: 5%); type: functional
[25] = system: HL-60; experiment: Cell cycle arrest in human HL60 cells assessed as accumulation at G1 phase at 20 uM after 24 hrs using propidium iodide staining by flow cytometry (reference value: 40%); type: functional
[26] = system: HL-60; experiment: Induction of apoptosis in human HL60 cells assessed as reduction of procaspase-3 expression after 24 hrs by Western blot analysis; type: functional, cell-based
Procedure, shortened: (§1)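 Cells treated 24 h (HL-60 at 5, 20, 30 µM; A549 at 1, 3, 10 µM); RIPA lysates, 70 µg protein resolved by SDS-PAGE, transferred to PVDF, blocked in 5% milk, probed for PARP-1 and procaspase-3 with HRP secondaries, ECL detection.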

[27] = system: HL-60; experiment: Induction of apoptosis in human HL60 cells assessed as cleavage of PARP1 after 24 hrs by Western blot analysis; type: functional, cell-based; procedure, shortened: as §1
[28] = system: HL-60; experiment: Induction of apoptosis in human HL60 cells assessed as loss of mitochondrial potential at 30 uM after 24 hrs using rhodamine-123 staining by flow cytometric analysis (reference value: 2%); type: functional
[29] = system: HL-60; experiment: Induction of apoptosis in human HL60 cells assessed as loss of mitochondrial potential at 20 uM after 24 hrs using rhodamine-123 staining by flow cytometric analysis (reference value: 2%); type: functional
[30] = system: HL-60; experiment: Induction of apoptosis in human HL60 cells assessed as loss of mitochondrial potential at 5 uM after 24 hrs using rhodamine-123 staining by flow cytometric analysis (reference value: 2%); type: functional
[31] = system: HL-60; experiment: Induction of apoptosis in human HL60 cells assessed as morphological changes at 5 to 30 uM after 24 hrs using DAPI staining by fluorescence microscopic analysis; type: functional, cell-based
Procedure, shortened: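 HL-60 treated 24 h at indicated concentrations, then methanol-fixed, DAPI-stained and examined by fluorescence microscopy for cellular and nuclear apoptotic morphology, following the A549 protocol.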

CCN(CC)c1ncnc2sc(Nc3ccccc3)nc12
inhibition of growth at 10 µM [1]: 27% | inhibition of growth at 10 µM [2]: 31% | inhibition of growth at 10 µM [3]: 19% | inhibition of growth at 10 µM [4]: 9% | inhibition of growth at 10 µM [5]: 49% | inhibition of growth at 10 µM [6]: 12% | inhibition of growth at 10 µM [7]: 48% | inhibition of growth at 10 µM [8]: 39%

c1ccc(Nc2nc3c(N4CCOCC4)ncnc3s2)cc1
Activity [9]: 54% | Activity [10]: 5% | Activity [11]: 41% | Activity [12]: 24% | Activity [13]: 42% | Activity [14]: 45% | Activity [15]: 12% | Activity [16]: 43% | Activity [17]: 9% | IC50 [18]: 8 µM | IC50 [19]: 59 µM | IC50 [20]: 54 µM | IC50 [21]: 17 µM | IC50 [22]: 13 µM | inhibition of growth at 10 µM [1]: 12% | inhibition of growth at 10 µM [2]: 59% | inhibition of growth at 10 µM [3]: 45% | inhibition of growth at 10 µM [4]: 12% | inhibition of growth at 10 µM [5]: 26% | inhibition of growth at 10 µM [6]: 4% | inhibition of growth at 10 µM [7]: 38% | inhibition of growth at 10 µM [8]: 7% | Activity [23]: 7% | Activity [24]: 12% | Activity [25]: 51% | Activity [26]: Dose-dependent effect | Activity [27]: Dose-dependent effect | Activity [28]: 26% | Activity [29]: 16% | Activity [30]: 9% | Activity [31]: Active

c1ccc(Nc2nc3c(N4CCNCC4)ncnc3s2)cc1
inhibition of growth at 10 µM [1]: 21% | inhibition of growth at 10 µM [2]: 39% | inhibition of growth at 10 µM [3]: 35% | inhibition of growth at 10 µM [4]: 30% | inhibition of growth at 10 µM [5]: 12% | inhibition of growth at 10 µM [6]: 18% | inhibition of growth at 10 µM [7]: 19% | inhibition of growth at 10 µM [8]: 35%

Clc1ccc(Nc2nc3c(N4CCOCC4)ncnc3s2)cc1
inhibition of growth at 10 µM [1]: 40% | inhibition of growth at 10 µM [2]: 33% | inhibition of growth at 10 µM [3]: 39% | inhibition of growth at 10 µM [4]: 21% | inhibition of growth at 10 µM [5]: 22% | inhibition of growth at 10 µM [6]: 0% | inhibition of growth at 10 µM [7]: 24% | inhibition of growth at 10 µM [8]: 42%

c1ccc(Nc2nc3c(N4CCC(N5CCCCC5)CC4)ncnc3s2)cc1
inhibition of growth at 10 µM [1]: 21% | inhibition of growth at 10 µM [2]: 39% | inhibition of growth at 10 µM [3]: 34% | inhibition of growth at 10 µM [4]: 23% | inhibition of growth at 10 µM [5]: 13% | inhibition of growth at 10 µM [6]: 10% | inhibition of growth at 10 µM [7]: 19% | inhibition of growth at 10 µM [8]: 30%

CN(C)c1ncnc2sc(Nc3ccccc3)nc12
inhibition of growth at 10 µM [1]: 31% | inhibition of growth at 10 µM [2]: 28% | inhibition of growth at 10 µM [3]: 36% | inhibition of growth at 10 µM [4]: 9% | inhibition of growth at 10 µM [5]: 45% | inhibition of growth at 10 µM [6]: 10% | inhibition of growth at 10 µM [7]: 28% | inhibition of growth at 10 µM [8]: 18%

Clc1ccc(Nc2nc3c(N4CCCCC4)ncnc3s2)cc1
inhibition of growth at 10 µM [1]: 8% | inhibition of growth at 10 µM [2]: 21% | inhibition of growth at 10 µM [3]: 2% | inhibition of growth at 10 µM [4]: 1% | inhibition of growth at 10 µM [5]: 45% | inhibition of growth at 10 µM [6]: 22% | inhibition of growth at 10 µM [7]: 57% | inhibition of growth at 10 µM [8]: 63%

CN1CCN(c2ncnc3sc(Nc4ccccc4)nc23)CC1
inhibition of growth at 10 µM [1]: 13% | inhibition of growth at 10 µM [2]: 12% | inhibition of growth at 10 µM [3]: 29% | inhibition of growth at 10 µM [4]: 10% | inhibition of growth at 10 µM [5]: 36% | inhibition of growth at 10 µM [6]: 19% | inhibition of growth at 10 µM [7]: 19% | inhibition of growth at 10 µM [8]: 39%

CCN1CCN(c2ncnc3sc(Nc4ccccc4)nc23)CC1
inhibition of growth at 10 µM [1]: 29% | inhibition of growth at 10 µM [2]: 24% | inhibition of growth at 10 µM [3]: 19% | inhibition of growth at 10 µM [4]: 9% | inhibition of growth at 10 µM [5]: 19% | inhibition of growth at 10 µM [6]: 0% | inhibition of growth at 10 µM [7]: 25% | inhibition of growth at 10 µM [8]: 27%

From ChEMBL document CHEMBL3085659, “Synthesis, antiproliferative and apoptosis-inducing activity of thiazolo[5,4-d]pyrimidines” (Eur J Med Chem, 2013)
